Assay outcomes as filed in PubChem BioAssay.
A selection: hits, their analogues and other compounds. The true share with any hit is near 4.6%.
TAAR1 ag: human TAAR1 agonists, primary screen, Fluo-8 calcium fluorescence, CHO RD-HGA16 cells. hit rate 0.99% among 360,000. activation, % at 3 µM. Trace amine-associated receptor 1 (Homo sapiens), Q96RJ0. vehicle wells 0%, saturating PEA agonist 100%. AID 624467, 2012;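 active = activation above the mean activation of all test compounds in the run plus 3 SD, cut at about 38% in these data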
Target sequence (Q96RJ0 whole entry, looked up): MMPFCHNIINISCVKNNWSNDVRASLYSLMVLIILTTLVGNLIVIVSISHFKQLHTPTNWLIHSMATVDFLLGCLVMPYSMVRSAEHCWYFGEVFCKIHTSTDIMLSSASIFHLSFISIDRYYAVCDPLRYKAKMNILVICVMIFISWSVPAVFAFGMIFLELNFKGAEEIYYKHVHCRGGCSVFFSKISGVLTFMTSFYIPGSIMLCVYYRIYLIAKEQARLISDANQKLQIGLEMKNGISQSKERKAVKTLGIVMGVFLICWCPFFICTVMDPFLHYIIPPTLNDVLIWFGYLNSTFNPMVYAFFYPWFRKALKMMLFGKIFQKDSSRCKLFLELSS
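Test system: RD-HGA16 (CHO) cells co-expressing Gα16 and hTAAR1; dosing: one-point dosing at 3 µM (nominal); timing: 17-24 h seeding, 75 min 37 °C dye, 30 min RT; signal: kinetic Fluo-8 calcium fluorescence; read-out basis: % activation relative to PEA EC100 response; controls: DMSO and PEA EC100; replicates: n 1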
GPR7 antagonist: GPR7 receptor antagonists, primary screen, cell-based, fluorescence, single concentration; GPR7-expressing cells, fluorescence antagonist assay; inhibition, % at 4.4 µM; hit rate 1.1% among 290,000; AID 1861, 2009; in the data active = inhibition above about 16%, passing the limit was not always enough;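 also: cells stimulated with the agonist NPW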
Target sequence (P48145 whole entry, looked up): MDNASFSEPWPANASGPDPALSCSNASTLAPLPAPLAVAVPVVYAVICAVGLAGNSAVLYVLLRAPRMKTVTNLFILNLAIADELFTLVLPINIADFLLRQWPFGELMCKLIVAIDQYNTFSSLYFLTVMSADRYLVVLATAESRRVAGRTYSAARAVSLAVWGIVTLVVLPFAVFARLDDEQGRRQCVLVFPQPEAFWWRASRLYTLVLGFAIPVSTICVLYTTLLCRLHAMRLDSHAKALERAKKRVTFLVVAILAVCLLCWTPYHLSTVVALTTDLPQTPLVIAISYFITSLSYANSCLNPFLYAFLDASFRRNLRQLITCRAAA
TAAR1 antagonist: human TAAR1 antagonists, primary screen, Fluo-8 calcium fluorescence, CHO RD-HGA16 cells. Trace amine-associated receptor 1 (Homo sapiens), Q96RJ0. antagonist. inhibition, % at 3 µM. hit rate 1.5% among 360,000. AID 624466, 2012;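 active = inhibition above a per-plate cutoff, the mean inhibition of test compounds on that plate plus 3 SD, cut at about 49% in these data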
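Test system: CHO RD-HGA16 cells bearing hTAAR1 | Reagent: β-PEA, EC80 | Compound dosing: 3 µM, single point | Schedule: Dye loading 75 min at 37 °C, then 30 min room temperature | Signal: Calcium fluorescence with Fluo-8 | Evaluation: Percent inhibition of PEA-evoked calcium signal, max/basal emission ratio | Control set: DMSO-only wells and EC80 β-PEA-stimulated wells | Repeats: Singlicate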
CHO parental Ca: ATP-evoked calcium signal inhibitors, parental CHO, primary screen, counter-screen for OX1R antagonist project, cell-based, fluorescence, Fluo-8 calcium dye | parental CHO-K1, ATP-induced calcium, Fluo-8 fluorescence | inhibition, % at 5.6 µM | hit rate 0.63% among 330,000 | AID 463079, 2010;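 active = inhibition above that plate's mean sample inhibition plus 3 SD, cut at about 26% in these data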
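Material: Parental CHO cells | Reagent: ATP | Compound dosing: Single nominal dose of 5.6 µM per compound | Detection: Intracellular calcium via Fluo-8 no-wash fluorescent dye | Read-out: % inhibition of ATP-induced calcium mobilization | Benchmarks: Low control ATP plus DMSO, high control DMSO only | Replicates: Singlicate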
OX1R antag-1: antagonists of human orexin 1 receptor (OX1R) | inhibition, % at 6.6 µM | AID 485270, 2010 | Orexin/Hypocretin receptor type 1 (Homo sapiens), O43613 | OX1R-expressing cells, FRET antagonist read-out | hit rate 1.8% among 330,000; in the data active = inhibition mostly above about 38%, no sharp cut-off; inactive = mostly below about 40%
OX1R antag-2: OX1R (HCRTR1) antagonists, primary screen, fluorescence, CHO/OX1R cells, Fluo-8 calcium, orexin A. Orexin/Hypocretin receptor type 1 (Homo sapiens), O43613. Fluo-8 calcium fluorescence. inhibition, % at 5 µM. hit rate 0.43% among 330,000;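 active = inhibition above its plate's threshold, mean inhibition of all tested compounds on the plate plus 3 SD, cut at about 37% in these data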
Numbers stand for hits; - = inactive; . = no result given.

SMILES	TAAR1 ag	GPR7 antagonist	TAAR1 antagonist	CHO parental Ca	OX1R antag-1	OX1R antag-2
COC(=O)[C@]12CCCCC=C1N(Cc1ccc3c(c1)OCO3)C(=O)[C@H](CC(=O)N1CCN(C(=O)c3ccco3)CC1)C2	-	.	-	.	.	.
NC(=O)c1cc([N+](=O)[O-])ccc1NCC1CCCCC1	37.6	.	-	-	-	-
Cc1ccc(S(=O)(=O)NCCC(=O)OCc2ccc([N+](=O)[O-])cc2)cc1C	-	.	50	41	-	-
NC(=O)C1CCN(C2=C(Cl)C(=O)c3ccccc3C2=O)CC1	-	-	-	-	61.8	-
Cc1ccc(-c2noc(CCC(=O)NCCCN3CCN(c4ccc(F)cc4)CC3)n2)cc1	-	-	-	-	-	-
Cn1c(CO)cnc1SCc1ccc([N+](=O)[O-])cc1	-	-	-	-	73	-
CCCOc1ccccc1OCC(=O)Nc1ccc(S(=O)(=O)N2CCCCC2)cc1	-	.	-	-	-	-
CCOC(=O)[C@@H]1[C@H]2COc3cc(OC)ccc3[C@@H]2N2C(=O)N(c3ccc(C(F)(F)F)cc3)C(=O)[C@@]12C	-	-	-	-	-	-
CCCSc1nc(C)cc(C)c1S(=O)(=O)c1ccccc1C	-	-	-	-	-	53.7
Cc1ccc(C(C)C)c2c1C(c1ccc3c(c1)OCO3)CC(=O)O2 (configuration not stated)	47.0	.	-	-	-	-
O=C(Nc1cnn(Cc2ccc(F)cc2)c1)c1cnccn1	-	17	-	-	-	-
COC1=CC(=O)OC(c2cccc([N+](=O)[O-])c2)C1 (configuration not stated)	-	.	-	.	.	.
O=C(N/N=C/c1cccc([N+](=O)[O-])c1)c1cc[n+](CCO)cc1	-	-	-	-	69	-
O=[N+]([O-])c1ccc(NCCCNS(=O)(=O)c2ccc(Cl)cc2)c(Cl)c1	-	54	-	-	-	-
CN(C)CCCN(C(=O)c1ccc([N+](=O)[O-])s1)c1nc2cc3c(cc2s1)OCCO3	-	-	-	-	78.2	-
CC(C)Cn1c(N)c(C(=O)CSc2ccc3c(c2)OCCO3)c(=O)n(C)c1=O	-	-	-	55	-	-
CCn1c(NCc2ccc(N(C)C)cc2)nc2ccccc21	-	-	-	-	-	-
CCNC(=S)N=Nc1c(O)[nH]c2ccc([N+](=O)[O-])cc12	-	-	-	-	46	-
O=C(Nc1ccccc1)C1C2CCC3C(CCC21)C3(Cl)Cl (configuration not stated)	-	-	-	-	-	-
C[C@@H]1CN([C@H](C)CO)C(=O)CCCn2nncc2CO[C@@H]1CN(C)S(=O)(=O)c1ccc(C#N)cc1	-	.	-	.	.	.
O=C(CCN1C(=O)/C(=C\c2ccccc2F)SC1=S)N1CCOCC1	-	.	-	.	.	.
O=C(N/N=C/c1ccncc1)c1cccc([N+](=O)[O-])c1	-	-	-	-	57	-
CCCNC(=O)c1cc2c(c(-c3cccc(-c4cc5ccccc5o4)c3)n1)[C@H](CCO)N(C(=O)NC(C)C)C2	-	.	50	.	.	.
COc1cccc(C(=O)N[C@H](C(=O)N2CCC[C@H]2C(=O)NCc2ccccc2)c2ccccc2)c1	-	.	-	.	.	.
Cc1cccc2cc(C(c3nnnn3CC3CCCO3)N3CCc4ccccc4C3)c(=O)[nH]c12 (configuration not stated)	.	-	.	-	-	-
SMILES	TAAR1 ag	GPR7 antagonist	TAAR1 antagonist	CHO parental Ca	OX1R antag-1	OX1R antag-2
Cc1nc2cc(-c3cccc(F)c3)nn2c(C)c1CCC(=O)NC(C)c1ccc2c(c1)OCCO2 (configuration not stated)	-	-	-	-	49	-
Cn1c(=O)c2c(-c3ccccc3)n(-c3ccccc3O)cc2n(C)c1=O	-	-	-	-	-	-
CCOC(=O)N1CCN(C(=O)C[C@@H]2C[C@@]3(C(=O)OCC)CCC=C3N(Cc3ccco3)C2=O)CC1	-	.	-	.	.	.
ONC(=Nc1ccccc1)c1ccc(Cl)cc1	-	-	-	-	-	-
O=S(=O)(c1ccccc1)c1ccc(N2CCCCCC2)cc1	-	-	-	36.5	-	-
O=c1c2ccccc2oc2cc(C#CC3(O)CCCCC3)ccc12	-	.	-	-	61	-
CN(C)c1ccc(C(C(=O)NCC2CCCO2)N(C(=O)c2snc(C(N)=O)c2N)c2ccccc2)cc1 (configuration not stated)	-	-	51.7	-	-	-
CCc1c(-c2ccc(OC)c(OC)c2)ncn1CCc1ccccc1OC	-	.	-	.	.	.
O=C(c1cc(-c2ccncc2)nc2ccccc12)N1CCOCC1	-	.	-	.	.	.
COCCNc1nc(-c2ccccc2)nc2ccccc12	-	-	-	-	46.5	-
C/C(=N\NC(=O)C(=O)N/N=C(\C)c1cccc(O)c1)c1cccc(O)c1	-	-	-	-	58	-
c1ccc(COCCN2CCN(CCOCc3ccccc3)CC2)cc1	.	-	.	-	-	-
O=C(CNC(=O)c1ccco1)OCC(=O)c1ccc([N+](=O)[O-])cc1	-	-	-	-	41	-
N#C/C(=C/c1ccc(Sc2nc3ccccc3[nH]2)o1)c1cccc(Br)c1	-	-	-	-	80	-
Cc1ccc(S(=O)(=O)N2[C@@H](c3ccc(F)cc3)C(C(=O)O)=CC[C@H]2c2ccc3c(c2)OCO3)cc1	-	.	-	-	-	-
O=C(Nc1ncc([N+](=O)[O-])s1)c1cccc([N+](=O)[O-])c1	-	-	-	-	39	-
Cc1ccc(-c2nn(-c3ccccc3)cc2/C=C/C(=O)Nc2nccs2)cc1	40	-	-	-	-	-
CC(C)c1ccc(N(C(=O)c2snc(C(N)=O)c2N)C(C(=O)NCC2CCCO2)c2ccc(N(C)C)cc2)cc1 (configuration not stated)	-	-	55.3	.	.	.
O=C(Nc1nnc([C@H]2C[C@H](O)[C@@H](CO)O2)s1)Nc1ccc(F)cc1F	-	.	-	.	.	.
CCn1c(=NC(=O)CS(=O)(=O)c2ccccc2)sc2cccc(OC)c21	-	.	-	-	33	-
O=S(=O)(Nc1ccccc1Cl)c1ccc(NS(=O)(=O)c2cccs2)cc1	38.0	-	-	-	-	-
COC(=O)c1ccc(N2C(=O)C3CC=CC(C)C3C2=O)cc1 (configuration not stated)	-	-	-	-	-	-
O=C(Cn1ncc2ccccc21)N1CCN(c2cccc(C(F)(F)F)c2)CC1	43.9	-	-	-	-	-
CC(N)C(=O)NC(C(=O)NC(C)C(=O)Nc1cccc2ccccc12)C(C)C (configuration not stated)	-	.	-	.	.	.
O=C(COC(=O)c1cccnc1Nc1ccccc1F)NCCN1C(=O)CSC1=O	-	-	-	-	54.8	-
